Measurements reported in ChEMBL document CHEMBL3414532 (J Med Chem, 2015).

How the values were obtained:
[1] = molecular target: T1, Human immunodeficiency virus type 1 reverse transcriptase (Human immunodeficiency virus 1, UniProt Q72547); experiment: Inhibition of HIV1 recombinant reverse transcriptase associated catalytically active RNase H domain assessed as reduction in internal cleavage using HTS-1 RNA/DNA duplex substrate by fluorescence assay
[2] = Therapeutic index, ratio of CC50 for human HeLa P4/R5 cells to EC50 for HIV infected in human HeLa P4/R5 cells; format: cell-based; conditions: read-out: Ratio CC50/EC50
[3] = molecular target: T1, Human immunodeficiency virus type 1 reverse transcriptase; experiment: Inhibition of reconstituted HIV1 RNase H using RNA/DNA duplex substrate by fluorescence assay
[4] = molecular target: T1, Human immunodeficiency virus type 1 reverse transcriptase; experiment: Inhibition of HIV1 recombinant reverse transcriptase polymerase activity using [3H]TTP and poly(rA)-oligo(dT)16 substrate incubated for 20 mins by liquid scintillation spectrometry
In short: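 HIV RT (WT or NNRTI-resistant mutant, 10 nM) added to start reaction with 10 μM [3H]-TTP and 40 nM poly(rA)-oligo(dT)16 in 50 mM Tris-HCl pH 7.4, 60 mM KCl, 5 mM MgCl2; 20 min at 37 °C. Quenched with ice-cold 10% TCA/20 mM sodium pyrophosphate, glass-fiber filtered, washed with TCA and ethanol; incorporation counted by scintillation.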

[5] = molecular target: T1, Human immunodeficiency virus type 1 reverse transcriptase; experiment: Inhibition of HIV1 recombinant reverse transcriptase associated catalytically active RNase H domain assessed as reduction in RNA 5' end directed cleavage using HTS-3 RNA/DNA duplex substrate by fluorescence assay
[6] = molecular target: T1, Human immunodeficiency virus type 1 reverse transcriptase; experiment: Inhibition of HIV1 recombinant reverse transcriptase associated catalytically active RNase H domain assessed as reduction in DNA 3' end directed cleavage using HTS-2 RNA/DNA duplex substrate by fluorescence assay
[7] = test system: Human immunodeficiency virus; experiment: Antiviral activity against HIV infected in human HeLa P4/R5 cells pre-incubated for 16 hrs before virus infection and measured 48 hrs post virus infection by fluorescence-based beta-galactosidase detection assay; format: functional, organism-based; conditions: Human immunodeficiency virus 1, P4/R5
In short: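 P4R5 indicator cells (expressing CD4, CXCR4, CCR5 and an HIV LTR-driven β-galactosidase reporter) seeded at 5 × 10^3 per well in DMEM/10% FBS with puromycin (0.5 μg/mL). Drug added 16 h before HIV exposure, then 48 h further incubation. Single replication cycle; infection read by fluorescence-based β-galactosidase detection. Highest concentration tested 50 μM; values are averages of two determinations.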

[8] = Toxicity against human HeLa P4/R5 cells; format: cell-based
[9] = molecular target: Human immunodeficiency virus type 1 integrase (Human immunodeficiency virus 1, UniProt Q7ZJM1); experiment: Inhibition of HIV integrase pre-incubated for 10 mins before DNA substrate addition
In short: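 Strand transfer assay: 1 μM HIV integrase in 10 mM HEPES pH 7.5, 10% glycerol, 10 mM MnCl2, 1 mM DTT, with compound at 0.13–100 μM final in duplicate, preincubated 10 min at 25 °C. Started with biotin/Cy5-labelled oligo duplex, run 30 min at 37 °C, stopped with EDTA. Mean ± SD from at least three experiments.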

[10] = Inhibition of Escherichia coli RNase H pre-incubated for 10 mins before HTS-1 RNA/DNA duplex substrate addition by fluorescence assay
In short: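 E. coli RNase H at 4 nM with 6 mM MgCl2 and inhibitor at 1, 7 or 30 μM (2% DMSO final) in 50 mM Tris pH 7.8, 50 mM NaCl. Preincubated 10 min at room temperature, then started with 100 nM HTS-1 (fluorescein/Dabcyl RNA/DNA duplex). IC50 taken at curve midpoint; duplicates, at least two independent experiments.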

[11] = Inhibition of Moloney murine leukemia virus reverse transcriptase associated RNase H pre-incubated for 10 mins before HTS-1 RNA/DNA duplex substrate addition by fluorescence assay
In short: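 Preincubated 10 min at room temperature, then started with 100 nM HTS-1 duplex. IC50 at curve midpoint; duplicates, at least two experiments.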

Chain of Human immunodeficiency virus type 1 integrase (Q7ZJM1 whole entry): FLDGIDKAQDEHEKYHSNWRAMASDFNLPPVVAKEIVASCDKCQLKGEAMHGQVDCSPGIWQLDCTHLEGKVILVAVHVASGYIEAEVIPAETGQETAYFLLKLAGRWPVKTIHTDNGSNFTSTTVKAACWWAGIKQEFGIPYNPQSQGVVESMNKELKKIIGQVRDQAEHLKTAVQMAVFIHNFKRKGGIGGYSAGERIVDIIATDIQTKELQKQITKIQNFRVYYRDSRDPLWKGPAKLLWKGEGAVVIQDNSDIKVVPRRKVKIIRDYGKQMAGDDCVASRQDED

SMILES	IC50 [1]	selectivity ratio [2]	IC50 [3]	IC50 [4]	IC50 [5]	IC50 [6]	EC50 [7]	CC50 ([8]; HeLa P4/R5 cells)	IC50 [9]	IC50 [10]	IC50 [11]	CC50 ([8]; p4/r5)
O=C1Cc2cc(Cc3ccc(-c4cccs4)cc3)ccc2C(=O)N1O	2700 nM	> 4	700 nM	1500 nM	2700 nM	2000 nM	13000 nM	> 50000 nM	> 100000 nM	–	–	–
O=C1Cc2cc(Cc3ccc(-c4ccccc4)cc3)ccc2C(=O)N1O	800 nM	–	500 nM	–	900 nM	600 nM	3000 nM	–	> 100000 nM	3400 nM	> 30000 nM	50000 nM
COc1ccc(-c2ccc(Cc3ccc4c(c3)CC(=O)N(O)C4=O)cc2)cc1F	2200 nM	> 4	700 nM	1900 nM	1200 nM	1800 nM	13000 nM	> 50000 nM	> 100000 nM	–	–	–
NC(=O)c1ccc(-c2ccc(Cc3ccc4c(c3)CC(=O)N(O)C4=O)cc2)cc1	–	–	1500 nM	–	–	–	–	–	–	–	–	–
O=C1Cc2cc(Cc3ccc(-c4ccncc4)cc3)ccc2C(=O)N1O	–	–	800 nM	–	–	–	–	–	–	4000 nM	> 30000 nM	–
O=C1Cc2cc(Cc3ccc(Cl)cc3)ccc2C(=O)N1O	–	–	–	–	–	–	–	–	4400 nM	–	> 30000 nM	–
O=C1Cc2cc(Cc3ccc(C4CC4)cc3)ccc2C(=O)N1O	600 nM	–	900 nM	–	900 nM	800 nM	–	–	3800 nM	–	> 30000 nM	–
O=C1Cc2cc(Cc3ccc(C(F)(F)F)cc3)ccc2C(=O)N1O	1500 nM	–	1200 nM	–	2000 nM	1100 nM	6200 nM	–	> 100000 nM	–	> 30000 nM	50000 nM
